Data: ChEMBL document CHEMBL1255505, “Synthesis of new series of quinoxaline based MAO-inhibitors and docking studies” (Eur J Med Chem, 2010)

Experiments:
[1] = Selectivity index ratio of IC50 for MAOB to IC50 for MAOA
Summary of the method: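 Bovine brain mitochondria (6 mg/ml) in 0.25 M phosphate buffer, pH 7.4, with 0.1 mM isoform-specific substrate. Compound in propylene glycol at 0.5 nM–0.1 M; 60 min at 37 °C, perchloric acid stop, fluorimetric read. Six samples in duplicate; ratio of the MAO-B and MAO-A IC50s.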

[2] = Inhibition of MAOA by spectrofluorimetry
[3] = target: Amine oxidase [flavin-containing] B (Bos taurus) (UniProt P56560)
Chain of Amine oxidase [flavin-containing] B (Bos taurus) (P56560 whole entry, looked up): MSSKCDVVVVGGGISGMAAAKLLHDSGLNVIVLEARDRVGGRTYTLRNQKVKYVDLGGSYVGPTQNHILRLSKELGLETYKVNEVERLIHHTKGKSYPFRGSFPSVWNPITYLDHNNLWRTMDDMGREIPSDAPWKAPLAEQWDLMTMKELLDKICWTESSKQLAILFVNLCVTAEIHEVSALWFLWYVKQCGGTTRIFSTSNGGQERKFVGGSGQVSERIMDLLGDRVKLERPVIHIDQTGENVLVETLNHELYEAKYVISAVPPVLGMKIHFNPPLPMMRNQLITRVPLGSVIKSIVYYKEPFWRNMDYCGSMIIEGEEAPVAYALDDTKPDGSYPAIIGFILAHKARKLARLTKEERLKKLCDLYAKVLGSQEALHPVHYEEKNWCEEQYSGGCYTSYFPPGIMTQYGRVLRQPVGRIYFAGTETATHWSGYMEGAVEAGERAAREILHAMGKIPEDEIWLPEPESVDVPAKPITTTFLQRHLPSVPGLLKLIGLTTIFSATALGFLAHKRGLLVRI

Row | SMILES | Ratio IC50 [1] | IC50 [2] [µM] | IC50 [3] [µM]
1 | C=NNc1nc2ccccc2nc1Cc1ccccc1 | 10400 | 0.086 | 950
2 | Cc1ccsc1/C=N/Nc1nc2ccccc2nc1Cc1ccccc1 | – | – | 860
3 | C/C(=N\Nc1nc2ccccc2nc1Cc1ccccc1)c1ccc(O)cc1 | 3e+06 | 0.0028 | 8400
4 | COc1ccccc1/C=N/Nc1nc2ccccc2nc1Cc1ccccc1 | 9510 | 0.083 | 790
5 | COc1ccc(/C=N/Nc2nc3ccccc3nc2Cc2ccccc2)cc1OC | 8210 | 0.056 | 460
6 | C/C(=N\Nc1nc2ccccc2nc1Cc1ccccc1)c1ccccc1 | 12400 | 0.079 | 980
7 | COc1cc(/C(C)=N/Nc2nc3ccccc3nc2Cc2ccccc2)cc(OC)c1OC | 8960 | 0.029 | 260
8 | Clc1ccc(/C=N/Nc2nc3ccccc3nc2Cc2ccccc2)cc1 | 1100 | 0.076 | 84
9 | Clc1ccccc1-c1nnc2c(Cc3ccccc3)nc3ccccc3n12 | 11800 | 0.0061 | 72
10 | C/C(=N\Nc1nc2ccccc2nc1Cc1ccccc1)c1ccc(C)cc1 | 8600 | 0.086 | 740
11 | Oc1ccc(/C=N/Nc2nc3ccccc3nc2Cc2ccccc2)cc1 | 2.32e+06 | 0.0034 | 7900
12 | COc1ccc(/C(C)=N/Nc2nc3ccccc3nc2Cc2ccccc2)cc1 | 3140 | 0.089 | 280
13 | C(=N\Nc1nc2ccccc2nc1Cc1ccccc1)/c1ccccc1 | 3950 | 0.081 | 320
14 | Clc1ccccc1/C=N/Nc1nc2ccccc2nc1Cc1ccccc1 | 15000 | 0.0058 | 87
15 | C(=N\Nc1nc2ccccc2nc1Cc1ccccc1)/c1ccc2c(c1)OCO2 | – | – | 87
16 | CN(C)c1ccc(/C=N/Nc2nc3ccccc3nc2Cc2ccccc2)cc1 | 10600 | 0.083 | 880
17 | COc1ccc(/C=N/Nc2nc3ccccc3nc2Cc2ccccc2)cc1 | – | – | 79
18 | C/C(=N\Nc1nc2ccccc2nc1Cc1ccccc1)c1ccccn1 | 10800 | 0.091 | 980
19 | C/C(=N\Nc1nc2ccccc2nc1Cc1ccccc1)c1ccc([N+](=O)[O-])cc1 | – | – | 89
20 | C/C(=N\Nc1nc2ccccc2nc1Cc1ccccc1)c1cccs1 | 13300 | 0.064 | 850
21 | C/C(=N\Nc1nc2ccccc2nc1Cc1ccccc1)c1ccc(N)cc1 | 87700 | 0.0098 | 860

Now from value to compound:

Row | Ratio IC50 [1] | IC50 [2] [µM] | IC50 [3] [µM] | SMILES
22 | – | – | 85 | COc1ccc(-c2nnc3c(C(=O)c4ccccc4)nc4ccccc4n23)cc1
23 | 1090 | 0.087 | 95 | c1ccc(Cc2nc3ccccc3n3cnnc23)cc1
24 | 12000 | 0.082 | 980 | c1ccc(Cc2nc3ccccc3n3c(-c4ccccc4)nnc23)cc1
25 | 2.7e+06 | 0.0027 | 7300 | CN(C)c1ccc(-c2nnc3c(C(=O)c4ccccc4)nc4ccccc4n23)cc1
26 | 12600 | 0.0068 | 86 | COc1ccc(-c2nnc3c(C(=O)c4ccccc4)nc4ccccc4n23)cc1OC
27 | 88800 | 0.0027 | 240 | O=C(c1ccccc1)c1nc2ccccc2n2c(-c3ccccc3)nnc12
28 | – | – | 73 | CN(C)c1ccc(-c2nnc3c(C(=O)c4ccccc4)nc4ccccc4n23)cc1Br
29 | 4310 | 0.088 | 380 | O=C(c1ccccc1)c1nc2ccccc2n2c(-c3ccccc3Cl)nnc12
30 | 1250 | 0.75 | 940 | O=C(c1ccccc1)c1nc2ccccc2n2cnnc12
31 | 10400 | 0.022 | 230 | O=C(c1ccccc1)c1nc2ccccc2n2c(-c3ccc([N+](=O)[O-])cc3)nnc12
